Test results from ChEMBL document CHEMBL1629614, “Inhibition of methionyl-tRNA synthetase by REP8839 and effects of resistance mutations on enzyme activity” (Antimicrob Agents Chemother, 2009).

Legend:
[1] = test system: C=C(F)c1sc(CNCCCNc2cc(=O)c3ccccc3[nH]2)c(C)c1Br; experiment: Activity of Bacillus stearothermophilus MetRS by ATP:PPi exchange assay in presence of ATP; settings: Geobacillus stearothermophilus
[2] = test system: C=C(F)c1sc(CNCCCNc2cc(=O)c3ccccc3[nH]2)c(C)c1Br; experiment: Activity of Bacillus stearothermophilus MetRS by ATP:PPi exchange assay in presence of methionine; settings: Geobacillus stearothermophilus
Homo sapiens [3] = species: Homo sapiens; experiment: Activity of human mitochondrial MetRS by ATP:PPi exchange assay in presence of methionine
Streptococcus pneumoniae [4] = experiment: Activity of Streptococcus pneumoniae MetRS1 by ATP:PPi exchange assay in presence of methionine
Escherichia coli [5] = experiment: Activity of Escherichia coli MetRS by ATP:PPi exchange assay in presence of methionine
Staphylococcus aureus [6] = experiment: Ratio of Kcat to Km for Staphylococcus aureus MetRS in presence of tRNA
Staphylococcus aureus [7] = experiment: Ratio of Kcat to Km for Staphylococcus aureus MetRS in presence of ATP
How it was run: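 Purified recombinant S. aureus MetRS (30 nM) was assayed by ATP:PPi exchange at 30°C in Tris pH 8.0 with Mg acetate, KCl and DTT. [32P]PPi was matched to ATP, and ATP or methionine was varied. Time points from 1 to 10 min were quenched with EDTA, separated by PEI-cellulose TLC and read by phosphorimager. Initial rates were fitted to Michaelis-Menten.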

Staphylococcus aureus [8] = experiment: Activity of […] by scintillation proximity assay in presence of tRNA
Staphylococcus aureus [9] = experiment: Activity of Staphylococcus aureus MetRS by ATP:PPi exchange assay in presence of ATP
How it was run: (§1)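 Purified S. aureus MetRS (wild type or mutant; E. coli-expressed, ammonium sulfate cut, anion exchange) at 30 nM. ATP:PPi exchange at 30°C in 100 mM Tris-HCl pH 8.0, 5–10 mM Mg acetate, 80 mM KCl, 2.5 mM DTT, [32P]PPi plus cold PPi equal to ATP. Quenched with EDTA over 1–10 min, PEI-cellulose TLC, phosphorimager. Initial velocities versus varied ATP or methionine fit to Michaelis-Menten.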

Homo sapiens [10] = species: Homo sapiens; experiment: Activity of human mitochondrial MetRS by ATP:PPi exchange assay in presence of ATP
Streptococcus pneumoniae [11] = experiment: Activity of Streptococcus pneumoniae MetRS1 by ATP:PPi exchange assay in presence of ATP
Escherichia coli [12] = experiment: Activity of Escherichia coli MetRS by ATP:PPi exchange assay in presence of ATP
Staphylococcus aureus [13] = experiment: Ratio of Kcat to Km for Staphylococcus aureus MetRS in presence of methionine
Staphylococcus aureus [14] = experiment: Activity of Staphylococcus aureus MetRS by ATP:PPi exchange assay in presence of methionine; how it was run: as §1

Sequence of Methionine--tRNA ligase (Geobacillus stearothermophilus), P23920 (P23920 whole entry): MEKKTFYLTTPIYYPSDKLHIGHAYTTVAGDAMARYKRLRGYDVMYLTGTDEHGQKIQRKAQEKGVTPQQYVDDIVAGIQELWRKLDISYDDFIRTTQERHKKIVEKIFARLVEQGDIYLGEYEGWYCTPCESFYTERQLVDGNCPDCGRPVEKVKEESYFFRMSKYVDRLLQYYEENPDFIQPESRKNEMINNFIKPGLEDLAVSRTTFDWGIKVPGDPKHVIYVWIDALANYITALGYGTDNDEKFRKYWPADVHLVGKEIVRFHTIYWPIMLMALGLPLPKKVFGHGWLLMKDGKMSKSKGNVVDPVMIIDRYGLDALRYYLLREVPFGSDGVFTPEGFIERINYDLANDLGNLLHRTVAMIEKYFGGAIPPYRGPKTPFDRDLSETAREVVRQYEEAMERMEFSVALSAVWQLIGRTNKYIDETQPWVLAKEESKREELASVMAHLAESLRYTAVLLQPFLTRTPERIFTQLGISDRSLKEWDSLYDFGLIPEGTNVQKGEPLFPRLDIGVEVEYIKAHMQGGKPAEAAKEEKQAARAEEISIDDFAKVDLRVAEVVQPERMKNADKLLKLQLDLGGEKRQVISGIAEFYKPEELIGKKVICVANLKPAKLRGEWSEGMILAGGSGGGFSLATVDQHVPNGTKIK

Molecule | Km [1] | Km [2] | Km (Homo sapiens [3]) | Km (Streptococcus pneumoniae [4]) | Km (Escherichia coli [5]) | kcat/Km (Staphylococcus aureus [6]) | kcat/Km (Staphylococcus aureus [7]) | Km (Staphylococcus aureus [8]) | kcat (Staphylococcus aureus [8]) | Km (Staphylococcus aureus [9]) | Km (Homo sapiens [10]) | Km (Streptococcus pneumoniae [11]) | Km (Escherichia coli [12]) | kcat/Km (Staphylococcus aureus [13]) | Km (Staphylococcus aureus [14])
Methionine--tRNA ligase (Geobacillus stearothermophilus), P23920 | 1 µM | 6 µM |  |  |  |  |  |  |  |  |  |  |  |  | 
C=C(F)c1sc(CNCCCNc2cc(=O)c3ccccc3[nH]2)c(C)c1Br |  |  | 20 µM | 53 µM | 20 µM | 490000 M⁻¹ s⁻¹ | 50000 M⁻¹ s⁻¹ | 1 µM | 0.49 s⁻¹ | 500 µM | 85 µM | 514 µM | 20 µM | 250000 M⁻¹ s⁻¹ | 100 µM
